APJ antag – blocks the human apelin receptor APJ; P35414; CHO-K1 APJ beta-arrestin complementation, luminescence; inhibition, % at 20 µM; hit rate 0.32% among 330,000; AID 2521;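 active = inhibition above about 40% at 20 µM, limit read from the data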;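 note: cells challenged with 10 nM apelin-13 agonist together with compound; plate controls were apelin-13 plus DMSO wells for no effect and DMSO wells lacking apelin-13 for full effect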
B2AR ag – activates human beta-2 adrenergic receptor causing internalization | response, % (no concentration beside the values) | P07550 | Am2.2-beta2AR cells, FAP receptor internalization, flow cytometry | hit rate 0.43% among 340,000;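 active = response above a set limit, near 3 SD of response in nonfluorescent compounds, cut at about 42% in these data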
APJ ag – activates the human apelin receptor APJ; P35414; CHO-K1 APJ PathHunter beta-arrestin, luminescence; 0% DMSO wells, 100% apelin; activation, % at 20 µM; hit rate 0.11% among 330,000;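 active = activation more than six SD over the plate average, tested at 20 µM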;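 note: 0% = DMSO alone and 100% = apelin-13 at 10 nM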
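system = engineered CHO-K1 APJ arrestin reporter cells | input = 1000 cells per well | timing = overnight seeding, 90 min compound at 25 °C, 1 h detection | measured by = enzyme-fragment complementation luminescence | read-out = beta-arrestin recruitment to APJ as agonist activity, luminescent signal | control set = negative DMSO alone, positive Apelin-13 at 10 nM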
CXCR6 inh – inhibitors of human CXCR6 receptor; hit rate 0.36% among 360,000; O00574; inhibition, % at 20 µM; CHO-K1 PathHunter CXCR6 beta-arrestin, luminescence; in the data active = inhibition above about 34%, passing the limit was not always enough;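 note: antagonist mode with CXCL16 agonist at 10 nM final; 0% = 10 nM CXCL16 with DMSO and 100% = unstimulated wells without agonist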
Target sequence (O00574 whole entry, looked up): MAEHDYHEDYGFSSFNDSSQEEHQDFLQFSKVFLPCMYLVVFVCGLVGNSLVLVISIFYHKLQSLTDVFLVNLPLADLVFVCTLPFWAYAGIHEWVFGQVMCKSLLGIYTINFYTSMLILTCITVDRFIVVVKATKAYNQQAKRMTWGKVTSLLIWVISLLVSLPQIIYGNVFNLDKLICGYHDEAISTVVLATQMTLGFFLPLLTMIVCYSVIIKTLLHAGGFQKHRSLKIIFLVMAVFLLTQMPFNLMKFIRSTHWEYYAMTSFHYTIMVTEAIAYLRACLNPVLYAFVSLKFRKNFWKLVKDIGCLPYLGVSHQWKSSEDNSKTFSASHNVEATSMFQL
EBI2 antag – blocks human EBI2 receptor beta-arrestin signaling. P32249. EBI2 beta-arrestin recruitment, luminescence, 7a,25-OHC stimulated. inhibition, % at 5 µM. hit rate 0.81% among 360,000; in the data active = inhibition above about 38%;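 note: enzyme fragment complementation signal reports receptor beta-arrestin coupling in cells; 0% = agonist plus DMSO wells and 100% = wells without agonist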
Target sequence (P32249 whole entry, looked up, the tested form may be a part): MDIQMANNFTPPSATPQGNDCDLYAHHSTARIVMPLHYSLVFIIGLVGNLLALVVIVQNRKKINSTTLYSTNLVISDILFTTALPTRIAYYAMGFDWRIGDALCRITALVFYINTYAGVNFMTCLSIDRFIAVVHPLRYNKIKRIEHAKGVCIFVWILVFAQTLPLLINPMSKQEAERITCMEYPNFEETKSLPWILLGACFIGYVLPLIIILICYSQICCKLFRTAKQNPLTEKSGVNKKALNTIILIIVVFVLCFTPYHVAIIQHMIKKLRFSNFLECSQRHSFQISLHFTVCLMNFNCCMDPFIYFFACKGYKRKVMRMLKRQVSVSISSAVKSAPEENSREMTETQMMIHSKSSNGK
CCR6 antag – blocks CCL20-driven beta-arrestin recruitment at human CCR6 | hit rate 0.49% among 340,000 | CHO-K1 CCR6 PathHunter beta-arrestin, luminescence, CCL20-stimulated | P51684 | inhibition, % at 20 µM | AID 493098;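 active = compounds whose inhibition of the agonist-driven luminescence signal at 20 µM reaches about 50%, limit read from the data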;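 note: cells stimulated with CCL20 at 14 nM final; plate controls were DMSO with CCL20 for no effect and DMSO without agonist for full effect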
* = called active by the depositor; nt = not tested or not shown. Rows were chosen to be rich in hits. Some 1.8% of all compounds tested hit in one or more screens of this group.

SMILES	APJ antag	B2AR ag	APJ ag	CXCR6 inh	EBI2 antag	CCR6 antag
Cc1ccc(NCCC(=O)c2ccccc2)cc1Cl	-10.1	1.0	-0.8	0.5	7.7	5.1
CCCCOc1ccc2ccccc2c1C=O	3.2	1.5	-1.7	-5.4	-4.6	13.0
C#CCOCCOCCOCCNc1nc(N2CCN(C(=O)CCCCCCCCCCNC(=O)[C@@H](CCSC)n3cc(CCO)nn3)CC2)nc(N2CCN(C(=O)CCCCCCCCCCNC(=O)[C@H]([C@@H](C)CC)n3cc(CCCCN=C(N)N)nn3)CC2)n1	11.9	78.0*	13.4	6.0	-6.4	-10.0
CC(=O)OC(C)C1C2=C(C(=O)CC1(C)O)C(=O)c1c(ccc(-c3ccc4c(c3O)C(=O)C3=C(C4=O)C(C(C)OC(C)=O)C(C)(O)CC3=O)c1O)C2=O (centres undefined)	nt	13.0	nt	29.3	-9.3	51.6*
CCO[C@@H]1OC(C(=O)N2CCN(Cc3ccc4c(c3)OCO4)CC2)=C[C@H](c2ccc(Br)cc2)[C@H]1CCCO	-3.0	0.2	-12.3	36.1	29.3	51.5*
CN(C)CCCN(C(=O)c1ccc(S(=O)(=O)N2CCc3ccccc32)cc1)c1nc2ccc(Cl)cc2s1	6.5	9.2	10.0	7.8	-9.8	14.2
O=C(CCl)N=c1sccn1Cc1ccc(Cl)cc1Cl	21.9	67.4*	-1.6	-0.7	-9.9	10.7
CN(C)c1cc2c3ccccc3n(C)c2cc1N	nt	13.8	nt	-3.6	-1.6	-4.3
CSc1nncc(/C(C)=N\Nc2ccccc2C)n1	2.8	48.2*	-0.6	-4.3	-9.7	-1.0
CC(=O)Nc1nc(C)c(-c2csc(Nc3cccc([N+](=O)[O-])c3)n2)s1	20.0	17.8	-2.3	5.3	22.8	20.7
COc1ccc(S(=O)(=O)NCCC(=O)Nc2ccc(C)cc2)cc1	-14.9	-8.3	1.4	4.3	4.0	3.3
O=C1C=CC(=O)c2c(O)c(N3CCN(CCO)CC3)c(Cl)c(O)c21	nt	99.7*	nt	66.4*	-19.2	101.5*
Cc1ccc(OCC(=O)NNC(=S)NC(=O)C(C)(C)C)c(Br)c1	9.9	-1.0	-5.3	37.7	6.3	58.8*
O=C(c1sccc1Br)N1CCN(Cc2ccc3c(c2)OCO3)CC1	-4.2	8.1	-1.9	0.0	4.5	5.6
CN(C)c1ccc(/C=C/c2ccc3c4ccccc4ccc3[n+]2-c2ccccc2)cc1	nt	17.1	nt	62.3*	45.5*	83.2*
Cc1nc2ccccc2c2oc(C(=O)N3CCN(c4ccc([N+](=O)[O-])cc4)CC3)cc12	6.2	50.8*	-0.7	-3.8	-16.4	14.9
Nc1ccn([C@@H]2O[C@H](C(=O)N[C@H](CO)Cc3ccccc3)[C@@H](O)[C@H]2O)c(=O)n1	nt	nt	nt	-1.5	-7.8	nt
O=[N+]([O-])c1ccc(C=NNc2ccccc2)cc1	nt	-15.1	nt	18.4	8.7	50.3*
CC(NC(=O)/C(C#N)=C/c1ccc(Cl)c([N+](=O)[O-])c1)c1ccccc1 (centres undefined)	8.6	nt	8.6	nt	nt	92.5*
Cc1cccc(OCCn2c(=S)[nH]c3ccccc32)c1	-0.5	-10.6	0.1	2.8	23.7	15.3
O=C1NC(=S)N/C1=C\c1ccc(Oc2ccc(C(F)(F)F)cc2[N+](=O)[O-])c(Cl)c1	2.4	10.5	-5.5	-1.0	3.7	-4.4
COc1ccc(C=NNc2nc3ccccc3s2)cc1	nt	-0.6	nt	-3.5	-2.5	-16.3
CC(C)NC(=O)C1C(c2ccc(C(F)(F)F)cc2)=Nc2ccccc2N1C(=O)c1cc2ccccc2[nH]1 (centres undefined)	nt	nt	nt	nt	-0.3	nt
O=C(c1cccc(OC2CCN(Cc3ccc(F)cc3)CC2)c1)N1CCCC1	4.4	-6.8	2.5	-4.4	-9.0	-4.3
CC(NC(=O)Cn1ncc(Cl)c(Cl)c1=O)C12CC3CC(CC(C3)C1)C2 (centres undefined)	nt	112.3*	nt	32.2	63.3*	33.2
SMILES	APJ antag	B2AR ag	APJ ag	CXCR6 inh	EBI2 antag	CCR6 antag
COc1ccc(-c2cc(C(F)F)n3ncc(C(=O)n4ccnc4C)c3n2)cc1	4.4	48.0*	-3.3	-2.2	-0.9	33.7
Cc1csc(N/N=C/c2ccc([N+](=O)[O-])cc2)n1	0.5	-1.4	6.3	-8.4	-7.7	-4.9
O=C(NCCCSc1ccccc1)c1cc(Br)ccc1O	-16.0	11.3	3.7	-3.5	-9.0	7.6
CCOc1ccc(N(CC(=O)Nc2ccc(OC)cc2)S(=O)(=O)c2c(C)noc2C)cc1	-4.1	0.1	-0.7	-10.2	11.3	10.7
CCOC(=O)C1=CCN(S(=O)(=O)c2ccccc2Br)C1c1cccc(Cl)c1 (centres undefined)	nt	nt	nt	4.8	28.0	nt
C#CCOCCOCCOCCNc1nc(N2CCN(C(=O)CCCCCCCCCCNC(=O)[C@H]([C@@H](C)CC)n3cc(CCCCN=C(N)N)nn3)CC2)nc(N2CCN(C(=O)CCCCCCCCCCNC(=O)[C@H](CCCCN)n3cc(C[C@@H](C)CC)nn3)CC2)n1	31.1	nt	58.5*	nt	nt	nt
CCOC(=O)C1(C)CCCCN1C(=O)c1ccc(F)c(C)c1 (centres undefined)	nt	nt	nt	0.1	-4.3	nt
Cc1ccc(CNc2ccccc2C(=O)O)s1	15.2	0.6	-3.1	-2.2	-7.8	7.2
O=c1[nH][nH]c2c1C(c1ccc(Cl)c(Cl)c1)OC(CCc1ccccc1)C2 (centres undefined)	nt	nt	nt	-10.0	3.4	nt
Cc1ccccc1NC1=C/C(=N\S(=O)(=O)c2cccs2)c2ccccc2C1=O	7.4	26.0	-2.2	32.1	18.6	56.1*
O=C(CCl)N=c1sccn1Cc1cccc2ccccc12	nt	49.6*	nt	3.7	1.1	16.6
COCCNC(=O)c1ccc(CN2CCC(Cc3ccccc3)CC2)cc1	7.9	-4.7	-2.4	10.2	-0.6	21.8
CCCCc1ccc(NC(=O)CSc2nc(=O)n(CCN(C)C)c3c2CCC3)cc1	9.6	11.4	-2.7	11.8	3.2	12.7
CSC(=S)N/N=C(\C)c1ccccc1	46.8*	-2.5	-7.9	37.3	-1.1	57.1*
CCN(CC)c1ccc(N=Nc2nn(C)c(C)c2[N+](=O)[O-])cc1	54.6*	-7.7	-7.0	38.7	20.2	64.2*
COc1ccccc1C1=NOC(COc2ccc3c(C)cc(=O)oc3c2)C1 (centres undefined)	2.2	44.2*	-2.5	8.5	-3.6	12.7
O=C(Nc1ccc(N2CCCC2)cc1)C(Cl)c1ccccc1 (centres undefined)	-6.9	75.8*	1.6	-1.9	-5.0	7.2
Cc1cc(NC(=O)CSc2n[nH]c(=O)[nH]c2=O)ccc1Br	8.6	-10.1	-3.6	0.9	4.0	-1.6
CCc1ccc2[nH]c(=O)c(CN(Cc3ccccc3)Cc3nnnn3Cc3ccco3)cc2c1	7.8	5.8	-0.6	-2.5	-0.9	13.6
O=C(Nc1ccccc1)SC1CCCCC1	nt	4.0	nt	-4.0	2.6	6.7
COc1cc(S(=O)(=O)NCC(c2ccco2)N2CCCCC2)ccc1NC(C)=O (centres undefined)	3.2	-2.2	-4.9	7.5	-15.7	-7.8
Cc1ccc(C)c(C(O)c2ncc(-c3cccc(C(F)(F)F)c3)[nH]2)c1 (centres undefined)	nt	nt	nt	-12.9	-2.7	nt
COc1cccc([C@@H]2Oc3ccc(OC)cc3C(=O)[C@H]2O)c1	-14.5	2.2	-15.0	2.6	6.1	34.3

Bioassay records as filed in PubChem BioAssay.
